Experimental data taken from the EternaBench riboswitch data.

Tested on: MS2 coat protein
Assay: apparent Kd, MS2 coat protein; higher = weaker binding; RNA-MaP array; FMN 200 µM where present
Summary of the method: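 Stalled E. coli RNA polymerase transcribed the designs on Illumina sequencing-chip clusters. SNAP-549-labelled MS2 coat protein was titrated from 0.7 or 1.5 nM, doubling to 3 µM, without and then with constant ligand, in 100 mM Tris-HCl pH 7.5, 80 mM KCl, 4 mM MgCl2, BSA, DTT, yeast tRNA and Tween-20. Per-cluster binding curves were fitted to green signal normalised to red-channel RNA signal and control-cluster median Fmax. The apparent Kd is the median of the filtered fits.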

[1] = designed as: OFF switch for flavin mononucleotide, no ligand
[2] = ligand present: flavin mononucleotide, designed as: OFF switch for flavin mononucleotide
[3] = designed as: ON switch for flavin mononucleotide, no ligand
[4] = ligand present: flavin mononucleotide, designed as: ON switch for flavin mononucleotide

Row | Sequence | apparent Kd [1] | apparent Kd [2] | apparent Kd [3] | apparent Kd [4]
1 | GACUGACGAGGAUAUACAUGAGGAUCACCCAUGUAAGAUCAGCGACUUCGGUCGCAAUGUAGAAGGCGUCAGUC | 0.0282 µM | 0.326 µM |  | 
2 | CCUCAACAGUAGGAUAUCAUAAAACUAUUGUGAUGAGAAGGACUGACAUGAGGAUCACCCAUGUUAACGUGAUA | 0.0196 µM | 0.0305 µM |  | 
3 | GUCAGCUCGUGAGGAUAUACAACACUGCUUCGGAAGUGUAUUAAGAUCACAUGAGGAUCACCCAUGUAGAAGGCACGAGCUGAU | 0.0137 µM | 0.225 µM |  | 
4 | CGCUCAAGAGAGAAGGAUAGAGUCAGAAGGCGUUACAUGAGGAUCACCCAUGUAUAGUAGUGUAACGAGGAUAUGAAAUGAGCG | 0.194 µM | 0.25 µM |  | 
5 | AAUUUACAUGAGGAUCACCCAUGUCAGGAUAUGGUUUUAUUUUUUUCUUUUCUUGAUUCCAGAAGGGACAGUUA | 0.114 µM | 0.0639 µM |  | 
6 | GAAUAUUCGUUGUACAUGAGGAUCACCCAUGUGACUUUACAUGAGGAUAUGGAUUCUAAUUGGAUCCAGAAGGCAUGAAUAUUC |  |  | 0.171 µM | 0.035 µM
7 | CGCUCUAUAUAUUUGGCAAGUAUCAGAAGGCGUUACAUGAGGAUCACCCAUGUUUUGAAUAGUAACGAGGAUAUGAUAUGAGCG | 0.022 µM | 0.0242 µM |  | 
8 | UAGCCCGGCCAGAAGGGAGCUAUACAUGAGGAUCACCCAUGUCACUGACUCAGGAUAUGGCGCGCUUGGUAUAAGUAUUCAUGG |  |  | 0.00836 µM | 0.00546 µM
9 | GUGGUACAUGAGGAUCACCCAUGUUAGGAUAUCGCGUGAGGUUUUACUUCCGCGCGCGCGAGAAGGGACGUCUU | 0.0268 µM | 0.0228 µM |  | 
10 | UCGCUGCGAGGAUAUACGUUUGCGCGCUUUCGUUUGCGCGUACAUGAGGAUCACCCAUGUAGAAGGCGCGCUGC | 0.0155 µM | 0.0155 µM |  | 
11 | AUCAGGCAAGGAUAUGAUAUAGGACACAUGAGGAUCACCCAUGUCCACCGAACGAUCGUUUCAGAAGGUGCACAGU | 0.0728 µM | 0.041 µM |  | 
12 | GUCAGCUCGUGAGGAUAUACAACACUGCUUCGGCAAUGUAUUAAGAUCACAUGAGGAUCACCCAUGUAGAAGGCACGAGCUGAU | 0.00999 µM | 0.164 µM |  | 
13 | CGGGCACAUGAGGAUCACCCAUGUCAGGAUAUCGGCCGGCGGCCGCCGGGCCGCCGGCCGAGAAGGGACGCCCG | 0.0164 µM | 0.0187 µM |  | 
14 | AAAUUGCUAGAGGAUAUCGGAUAGGAUCUAUCGCGAGAAGGUUGGACAUGAGGAUCACCCAUGUUCUGUUGGGA | 0.0244 µM | 0.0261 µM |  | 
15 | AUGUUACAUGAGGAUCACCCAUGUGAGGAUAUGUGUAUCCCUAAAAAAGUGUGGGACCAUAGAAGGCACUUGGA | 0.0629 µM | 0.0981 µM |  | 
16 | UGUUGUAUUACAGGAUAUCUAGUAUUUUUAUGUAGAGAAGGGUAUUCACAUGAGGAUCACCCAUGUAUAUACGAGGAAGUUGUG |  |  | 0.0397 µM | 0.0432 µM
17 | UCGAAGUCCGCCGGACGGCGAGCGAGAAGGCACAAUGAAACGACUCUACAUGAGGAUCACCCAUGUGAGGAUAUCGCGACCUAG | 0.00827 µM | 0.0577 µM |  | 
18 | UGUCCAUAGCAGAAGGACAUGAAUAAACGUGAAAACAUGAGGAUCACCCAUGUAGGAUAUGCUAUGGACUAAGAGCGAAAGCUC | 0.0347 µM | 0.494 µM |  | 
19 | CAGUACUGAGGAUAUACAUGAGGAUCACCCAUGUGUCUAAAGUAGGAUACUACUAUUAGUAGAAGGCAGUACUG | 0.0121 µM | 0.0149 µM |  | 
20 | CCAUUCAGAGGAUAUGCGCAUAGAUAAGACUUUUUUUCUUAACAUGAGGAUCACCCAUGUAGAAGGCUGUAACC | 0.0197 µM | 0.0186 µM |  | 
21 | CCGCAGUGUCUUCAGAAGACAUGAGGAUCACCCAUGUACCAGGAGGAUAUAGUGCGCUUUCCGCGCUAGAAGGCUUGGAUAUAG | 0.115 µM | 0.0708 µM |  | 
22 | GUACUUGUGCAGAAGGGCAUUUAAUUAGAUUUUUAUGUUGAUCAGAAAUGCAGGAUAUGUUAAACAUGAGGAUCACCCAUGUAC |  |  | 0.171 µM | 0.0131 µM
23 | CCGCAUAUGGAGGAUAUCGUAUCGGAAACGAUACGAGAAGGCUAAACAUGAGGAUCACCCAUGUUCCUUAACGG | 0.0181 µM | 0.0181 µM |  | 
24 | GGGCCCGGAGGAUAUACAUGAGGAUCACCCAUGUAGGGCUCGGGUAUUUCUGGGUCUUGUAGAAGGCCGGGCCC | 0.016 µM | 0.0228 µM |  | 
25 | UUCAUGUGAGGAUAUAGUACUCUUUCUAUUAUUUUUGAGUAUUAGAAGGCACAUGAGGAUCACCCAUGUAGUAC | 0.0897 µM | 0.0188 µM |  | 
26 | CGCCGCACCGGCCUGCGGCAGGGUCAGGAUAUACAUGAGGAUCACCCAUGUGAACGGUGCCCAAUGUAGAAGGGACGAAAAGAA | 0.0178 µM | 0.0395 µM |  | 
27 | GUGAAGAUAGCAGGAUAUAUAUUUCCUACAUGAGGAUCACCCAUGUAGGUGAUCAGCCGAGUAAAGUAGAAGGGCUAUCUUUAC |  |  | 0.0161 µM | 0.0107 µM
28 | CCUAUGUGAGGAUAUCACUGGUCUUCUCACUGGAUGAUUAGUGAGAAGGCACAUGAGGAUCACCCAUGUCGGUG | 0.656 µM | 0.451 µM |  | 

Row | Sequence | apparent Kd [1] | apparent Kd [2] | apparent Kd [3] | apparent Kd [4]
29 | GGUGCUAUGUAGAAGGCAGAUCUGAUUCAGAUCUGAGGAUAUACAUGAGGAUCACCCAUGUUAUGCACCAGCACGAGAGUGCAC | 0.00757 µM | 0.0133 µM |  | 
30 | UUGAUUCAUUCCUCCAUAAACAUGAGGAUCACCCAUGUAAGUGAGGAUAUAGUUGGAGUAGUAUACUAGAAGGCACUUAGAUAU | 0.0123 µM | 0.00975 µM |  | 
31 | AACAGCUCGUCAGGAUAUAUUUUCCUUUUAUGUAUUUAUGUACAUGAGGAUCACCCAUGUUGAUAGUAGAAGGGACGAGCUGAA | 0.0138 µM | 0.0344 µM |  | 
32 | GUAUAUCACUUAGGAUAUCUGUAAUUUAUUGAAACAUGAGGAUCACCCAUGUUCAUAAAUUUAUAGGAGAAGGGAGUGAUAUAC |  |  | 0.00419 µM | 0.00424 µM
33 | UCCCAACAUGAGGAUCACCCAUGUAAGGAUAUCUUACUCAUGGACGUCCAUGAGGACCGGAGAAGGUACGUGUA | 0.0194 µM | 0.0198 µM |  | 
34 | ACGUAUCAUGUAGGAUAUGACCCAGGAACUUGGUCAGAAGGACAUGAGGAUCACCCAUGUAGAGUAUGUUAGGAUGACGUAUGC | 0.114 µM | 0.15 µM |  | 
35 | UAUAUAUAGUAAGGAUAUGUAUUAAUGUUAUAAACAGAAGGUACUGACAUGAGGAUCACCCAUGUUUUAGUGUGGGCAUGUAGA | 0.0921 µM | 0.131 µM |  | 
36 | GUUUUUUGUCAUGUACAUGAGGAACAUGAGGAUCACCCAUGUAGAAGGAAUUUUUUUAAGUUUAGUUAGGAUAUACAUAUAUUA | 0.049 µM | 0.0247 µM |  | 
37 | GUAGCACAAGCAAAUGUAACAUGAGGAUCACCCAUGUGUUAUGAGGAUAUGGAUGUGAAGUUAAUCCAGAAGGCAUUAUGCUAC |  |  | 0.0252 µM | 0.0132 µM
38 | GUAUUAAAGAUCCAUUUAUACAACAUGAGGAUCACCCAUGUGCAGGAUAUCGUGUGUUUUUUAUUCGAGAAGGGCAAAUUCAUU | 0.037 µM | 0.0852 µM |  | 
39 | GGUACUCAAAGAGUACCUAUACGAACAUGAGGAUCACCCAUGUAGGAUAUGCUACUCAAAGAGUAGCAGAAGGACAUGUGCCUA | 0.0186 µM | 0.108 µM |  | 
40 | AGAAGGCUACAGAAGGGACACACACGGCGGGAGUCAGGAUAUGUAGAGAAAACGUUACAUGAGGAUCACCCAUGUAGACCUUCC |  |  | 0.123 µM | 0.0199 µM
41 | AGAGCCUCGUGAGGAUAUACAUGAGGAUCACCCAUGUAAAUGAAUGAACGGAGGAAACUCCGAAUGUAGAAGGCACGAGGCUCA | 0.0279 µM | 0.166 µM |  | 
42 | CCAUGACAAAGUCAUGGAUAACGAACAUGAGGAUCACCCAUGUAGGAUAUGCUACUCAAAGAGUAGCAGAAGGACAUGUGCCUU | 0.0361 µM | 0.263 µM |  | 
43 | ACAUAAAUUCGAGGAUAUCGGUGAUUUAAUUUACGAGAAGGCGAUAAAAGUUAUAAACUUAUAGACAUGAGGAUCACCCAUGUA |  |  | 0.0348 µM | 0.0331 µM
44 | UGCAUGCUAGGAUAUACGGGACAUUAGGGUUCGUCGUGUGGACAUGAGGAUCACCCAUGUAGAAGGAGCGUGCU | 0.09 µM | 0.345 µM |  | 
45 | UGUUGGAGCAGAGGAUAUUACAUGAGGAUCACCCAUGUAUGAACCAAUAGCUGGAAACAGCAAUGUAAGAAGGCUGCUCCGACA | 0.0121 µM | 0.161 µM |  | 
46 | CCAGGCUGUGUGAGGAUAUGCUGGUCCUUGGAUCAGCAGAAGGCACAUGAGGAUCACCCAUGUGAGGAGCUUGG | 0.0202 µM | 0.0988 µM |  | 
47 | GUAGCUCCUGACAUGAGGAUCACCCAUGUUCACUUAUUAAAUCAGGAUAUCCUCUCGAAACGAGAGGAGAAGGGAUAAGCUACU |  |  | 0.00784 µM | 0.00736 µM
48 | ACAUGAGGAUCACCCAUGUAUUACAUGGUUAAGUUUAUUAACAGAAGGCGAAAUUACCACUUUUUCGAGGAUAUGUAUUCUAUU | 0.0357 µM | 0.0607 µM |  | 
49 | GGAUAGGACAGAGGAUAUACGUGCUAGAGAUACUAGCAAAAUUUCCUCACAUGAGGAUCACCCAUGUAGAAGGCUGUCCUAUCC | 0.0185 µM | 0.435 µM |  | 
50 | GGGCUUUGGGAGAAGGUACAUUAAAUUAGUUUAACAUGAGGAUCACCCAUGUAAGGAUAUCCCAUCUUGUAUUAUGGUACAGCC | 0.0128 µM | 0.0128 µM |  | 
51 | CUUAUGUGAGGAUAUCAGUAGUAAUACAAUAGUAUUACUACUGAGAAGGCACAUGAGGAUCACCCAUGUUCUUC | 0.134 µM | 0.0369 µM |  | 
52 | CGCUACUACCAGAAGGACAUGAGGAUCACCCAUGUAGGAUAUGGGUUACAAGUACCAGUGUAAAGAAACUACGCUACAGUAGCG |  |  | 0.0578 µM | 0.00873 µM
53 | GGGUACAUCGGAGGAUAUCAUGUAUAUACAUGAGGAUCACCCAUGUCGAUGGAGACAUCGGAGAUUGAGAAGGCCGAUGUACCG |  |  | 0.826 µM | 0.0315 µM
54 | ACAUGAGGAUCACCCAUGUUCACAUAGGAUAUUGAUUUUAUUGGUUUUAGAAUAGUAAUUAACCUCAAGAAGGAUGCCAGUUCU |  |  | 0.014 µM | 0.0112 µM
55 | ACACAUGAGGAUCACCCAUGUAGCUGGCGUCUGCACCAGCCACAGGAUAUACGGCAACACAAGCCGUAGAAGGGUGAUAAACAC |  |  | 0.0675 µM | 0.0216 µM
